In ChEMBL document CHEMBL1770120 (Eur J Med Chem, 2011):

Tests used:
[1] = Total plasma clearance in Sprague-Dawley rat at 5 mg/kg, iv by LC-MS/MS analysis; assay type: ADME, organism-based; parameters: dose 5 mg/kg, route intravenous
How it was run: (§1)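 Male Sprague-Dawley rats (200–220 g), five per group, fasted from the evening before dosing until 2 h post-dose. Single i.v. dose of 5 mg/kg in cremophor:ethanol (1:1) diluted with sterile 0.154 M NaCl, given at 10 ml/kg. Plasma sampled 5–1440 min. Plasma kept at -20 °C and assayed by LC-MS-MS after liquid–liquid extraction. Parameters from mean plasma concentrations by non-compartmental analysis.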

[2] = Apparent volume of distribution in Sprague-Dawley rat at 5 mg/kg, iv by LC-MS/MS analysis; assay type: ADME, organism-based; parameters: dose 5 mg/kg, route intravenous; settings: in vivo, read-out: Vz; how it was run: as §1
[3] = Cytotoxicity against human KB-0528 cells after 72 hrs by SRB assay; assay type: functional, cell-based; settings: KB-0528, 72 h
How it was run: (§2)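 Cells grown in RPMI 1640 with 10% FBS at 37 °C under 5% CO2 and seeded at 0.4–1.0 × 10^4 cells/well. Compounds added after 24 h from DMSO stock, at least five concentrations, final DMSO ≤0.1%. Exposure 72 h. Growth read by SRB staining at OD 520 nm. Three experiments, each in quadruplicate. IC50 taken from survival (%) versus concentration curves.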

[4] = Cytotoxicity against human HL60-0607-2 cells after 72 hrs by SRB assay; assay type: functional, cell-based; how it was run: as §2
[5] = Cytotoxicity against multidrug-resistant human KBR-0530 cells after 72 hrs by SRB assay; assay type: functional, cell-based; settings: KBR-0530, 72 h; how it was run: as §2
[6] = Cytotoxicity against multidrug-resistant human KBR-0602 cells after 72 hrs by SRB assay; assay type: functional, cell-based; settings: KBR-0602, 72 h; how it was run: as §2
[7] = Cytotoxicity against multidrug-resistant human HL60OR-0604-2 cells after 72 hrs by SRB assay; assay type: functional, cell-based; how it was run: as §2
[8] = AUC (0 to t) in Sprague-Dawley rat at 5 mg/kg, iv by LC-MS/MS analysis; assay type: ADME, organism-based; parameters: dose 5 mg/kg, route intravenous; settings: plasma; how it was run: as §1
[9] = AUC (0 to infinity) in Sprague-Dawley rat at 5 mg/kg, iv by LC-MS/MS analysis; assay type: ADME, organism-based; parameters: time infinity, dose 5 mg/kg, route intravenous; settings: plasma; how it was run: as §1
[10] = Mean residence time in Sprague-Dawley rat at 5 mg/kg, iv by LC-MS/MS analysis; assay type: ADME, organism-based; parameters: dose 5 mg/kg, route intravenous; settings: in vivo; how it was run: as §1
[11] = Half life in Sprague-Dawley rat plasma at 5 mg/kg, iv by LC-MS/MS analysis; assay type: ADME, organism-based; parameters: dose 5 mg/kg, route intravenous; how it was run: as §1
[12] = Ratio of compound IC50 to docetaxel IC50 for human HL60-0607-2 cells; assay type: functional
[13] = Ratio of compound IC50 to docetaxel IC50 for human HL60OR-0604-2 cells; assay type: functional
[14] = Intrinsic clearance in human liver microsomes; assay type: ADME, Microsome
How it was run: (§3)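 Test compound at 5 µmol/L with pooled human liver microsomes (0.5 mg/mL) and 1 mM NADPH in 0.1 M potassium phosphate buffer, pH 7.4, at 37 °C. Reactions stopped with acetonitrile at 0, 5, 10, 15, 30 and 60 min. Samples extracted with n-hexane:dichloromethane:isopropanol and spun to remove protein. Remaining parent measured by HPLC-MS (ESI positive).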

[15] = (§4) Metabolic stability in human liver microsomes assessed as unchanged remaining compound after 60 mins; assay type: ADME, Microsome; settings: liver microsomes, read-out: Stability; how it was run: as §3
[16] = (§5) Half life in human liver microsomes; assay type: ADME, Microsome; settings: liver microsomes; how it was run: as §3
Liver microsomes [17] = assay: as §4; assay type: ADME, Microsome; settings: microsomes, 1 h; how it was run: as §3
Liver microsomes [18] = assay: as §5; assay type: ADME, Microsome; settings: microsomes; how it was run: as §3

Row | SMILES | clearance [1] [mL/min/kg] | Vd [2] [L/kg] | IC50 [3] [nM] | IC50 [4] [nM] | IC50 [5] [nM] | IC50 [6] [nM] | IC50 [7] [nM] | AUC(0-t) [8] [ng·h/mL] | AUC(0-inf) [9] [ng·h/mL] | MRT [10] [h] | half-life [11] [h] | Ratio IC50 [12] | Ratio IC50 [13] | CLint scaled [14] [mL/min/kg] | remaining at 1 h [15] [%] | half-life [16] [h] | Stability (Liver microsomes [17]) [%] | t1/2 (Liver microsomes [18]) [h]
1 | CC(=O)O[C@@]12CO[C@@H]1C[C@H](O)[C@@]1(C)C(=O)[C@H](O)C3=C(C)[C@@H](OC(=O)[C@H](O)[C@@H](NC(=O)OC(C)(C)C(F)(F)F)c4ccccc4)C[C@@](O)([C@@H](OC(=O)c4cccc(F)c4)[C@H]21)C3(C)C | 21.3 | 13.7 | 0.21 | 0.0547 | 0.108 | 0.149 | 0.191 | 3870 | 3940 | 2.13 | 7.62 |  |  |  |  |  |  | 
2 | CC(=O)O[C@@]12CO[C@@H]1C[C@H](O)[C@@]1(C)C(=O)[C@H](O)C3=C(C)[C@@H](OC(=O)[C@H](O)[C@@H](NC(=O)OC(C)(C)C(F)(F)F)c4ccc(F)cc4)C[C@@](O)([C@@H](OC(=O)c4ccccc4)[C@H]21)C3(C)C | 21.3 | 15.8 | 0.0259 | 0.000358 | 0.332 | 0.432 | 0.0155 | 3870 | 3980 | 2.78 | 8.5 | 20 | 10 | 0.36 | 88.5 | 57.8 |  | 
3 | CC(=O)O[C@@]12CO[C@@H]1C[C@H](O)[C@@]1(C)C(=O)[C@H](O)C3=C(C)[C@@H](OC(=O)[C@H](O)[C@@H](NC(=O)OC(C)(C)C(F)F)c4ccccc4)C[C@@](O)([C@@H](OC(=O)c4cccc(F)c4)[C@H]21)C3(C)C | 42.5 | 36.2 |  | 0.183 | 0.161 | 0.182 | 0.584 | 1930 | 1990 | 2.4 | 10.2 |  |  |  |  |  |  | 
4 | CC(=O)O[C@@]12CO[C@@H]1C[C@H](O)[C@@]1(C)C(=O)[C@H](O)C3=C(C)[C@@H](OC(=O)[C@H](O)[C@@H](NC(=O)OC(C)(C)C(F)F)c4ccccc4)C[C@@](O)([C@@H](OC(=O)c4ccccc4)[C@H]21)C3(C)C | 29.8 | 20.2 | 0.282 | 0.176 | 0.332 | 0.369 | 0.554 | 2860 | 2930 | 2.76 | 7.69 |  |  |  |  |  |  | 
5 | CC(=O)O[C@@]12CO[C@@H]1C[C@H](O)[C@@]1(C)C(=O)[C@H](O)C3=C(C)[C@@H](OC(=O)[C@H](O)[C@@H](NC(=O)OC(C)(C)CF)c4ccc(F)cc4)C[C@@](O)([C@@H](OC(=O)c4ccccc4)[C@H]21)C3(C)C | 50.3 | 22 | 0.915 | 0.14 | 0.232 | 0.195 | 0.51 | 1640 | 1660 | 2.13 | 5.06 |  |  | 8.62 |  |  | 53.8 | 2.407
6 | CC(=O)O[C@@]12CO[C@@H]1C[C@H](O)[C@@]1(C)C(=O)[C@H](O)C3=C(C)[C@@H](OC(=O)[C@H](O)[C@@H](NC(=O)OC(C)(C)CF)c4ccccc4)C[C@@](O)([C@@H](OC(=O)c4cccc(F)c4)[C@H]21)C3(C)C | 37.7 | 22.7 | 0.248 | 0.00111 | 0.0669 | 0.205 | 2.97 | 2190 | 2240 | 2.3 | 6.8 |  |  |  |  |  |  | 
7 | CC(=O)O[C@@]12CO[C@@H]1C[C@H](O)[C@@]1(C)C(=O)[C@H](O)C3=C(C)[C@@H](OC(=O)[C@H](O)[C@@H](NC(=O)OC(C)(C)C(F)F)c4ccc(F)cc4)C[C@@](O)([C@@H](OC(=O)c4ccccc4)[C@H]21)C3(C)C | 25.2 | 27.4 | 0.397 | 0.0168 | 0.321 | 0.885 | 2.08 | 3150 | 3360 | 4.28 | 13.4 |  |  | 3.41 |  |  | 72.4 | 6.08
8 | CC(=O)O[C@@]12CO[C@@H]1C[C@H](O)[C@@]1(C)C(=O)[C@H](O)C3=C(C)[C@@H](OC(=O)[C@H](O)[C@@H](NC(=O)OC(C)(C)CF)c4ccccc4)C[C@@](O)([C@@H](OC(=O)c4ccccc4)[C@H]21)C3(C)C | 84.8 | 89.7 | 0.506 | 0.156 | 0.0322 | 0.792 | 0.958 | 914 | 994 | 5.62 | 12.2 |  |  |  |  |  |  | 
9 | CC(=O)O[C@@]12CO[C@@H]1C[C@H](O)[C@@]1(C)C(=O)[C@H](O)C3=C(C)[C@@H](OC(=O)[C@H](O)[C@@H](NC(=O)OC(C)(C)C)c4ccccc4)C[C@@](O)([C@@H](OC(=O)c4ccccc4)[C@H]21)C3(C)C.O.O.O [DOCETAXEL] | 125 | 78.8 | 0.454 | 0.0115 | 0.132 | 0.234 | 0.114 | 646 | 667 | 3.34 | 7.37 |  |  |  |  |  |  | 
10 | CC(=O)O[C@@]12CO[C@@H]1C[C@H](O)[C@@]1(C)C(=O)[C@H](O)C3=C(C)[C@@H](OC(=O)[C@H](O)[C@@H](NC(=O)OC(C)(C)C(F)(F)F)c4ccccc4)C[C@@](O)([C@@H](OC(=O)c4ccccc4)[C@H]21)C3(C)C | 21 | 18.1 | 0.0834 | 0.263 | 0.694 | 0.626 | 0.41 | 3860 | 3960 | 2.32 | 9.91 |  |  |  |  |  |  | 
